Compound activity as filed in PubChem.
SIRT5 inh: sirtuin-5 (human) deacylase inhibition; Purified SirT5, succinyl-peptide AMC, trypsin-coupled fluorescence; inhibition, % at 15 µM; actives 1.1% (n = 330,000); in the data active = inhibition above about 15%; inconclusive = no clear call, values can overlap the other calls
E-selectin induc: induces E-selectin expression in human endothelial cells; P16581; HUVEC E-selectin immunofluorescence imaging; normalized: neutral wells 0, TNF-alpha wells 100; activation, % at 7.58 µM; actives 0.37% (n = 260,000);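 active = mean E-selectin-positive cell signal at least 10% of the positive control, reached in at least 60% of replicates, without over 20% cell loss; inconclusive = no rule given, readout overlaps actives, possibly toxicity-flagged; inactive = the rest, including those meeting only one limit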
Target sequence (P16581 whole entry, looked up): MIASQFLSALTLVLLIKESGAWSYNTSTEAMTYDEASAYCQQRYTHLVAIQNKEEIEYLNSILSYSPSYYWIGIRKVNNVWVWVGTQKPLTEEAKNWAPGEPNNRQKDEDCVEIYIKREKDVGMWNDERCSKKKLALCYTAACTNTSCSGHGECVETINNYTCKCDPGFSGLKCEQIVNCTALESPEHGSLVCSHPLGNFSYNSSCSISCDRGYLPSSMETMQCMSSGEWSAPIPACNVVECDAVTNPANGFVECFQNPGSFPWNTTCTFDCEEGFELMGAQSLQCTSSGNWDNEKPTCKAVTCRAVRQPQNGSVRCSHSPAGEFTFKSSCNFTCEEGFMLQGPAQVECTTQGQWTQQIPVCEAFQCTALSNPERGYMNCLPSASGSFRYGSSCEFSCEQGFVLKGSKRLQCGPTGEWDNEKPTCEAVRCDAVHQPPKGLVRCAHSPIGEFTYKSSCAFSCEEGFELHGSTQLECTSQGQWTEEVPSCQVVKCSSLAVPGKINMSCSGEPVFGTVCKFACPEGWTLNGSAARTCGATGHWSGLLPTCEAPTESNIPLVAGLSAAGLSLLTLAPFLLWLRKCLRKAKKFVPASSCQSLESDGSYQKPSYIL
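Assay system: HUVEC primary endothelial cells. Input: 3,000 HUVEC seeded per well. Doses: one compound dose added by pin transfer. Read-out basis: % PE-positive cells. Benchmarks: TNF-alpha high, DMSO low. Detection: immunofluorescence imaging. Buffer or medium: EGM-2, gelatin.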
DENV2 CPE rescue: protects cells from dengue virus 2 cytopathic effect; CPE inhibition, % at 9.99 µM; AID 651640; DENV2-infected cells, cytopathic effect rescue, plate reader; actives 1.7% (n = 350,000); in the data active = CPE inhibition above about 20%, passing the limit was not always enough; inconclusive = no clear call, values can overlap the other calls; tested in BHK-21 cells;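 note: 0% = median of neutral control wells and 100% = median of positive control wells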
The depositor's hits bear a star; ? = inconclusive; · = not tested or not shown. This is a sample that favours compounds with a hit; in the whole collection about 2.9% have one here.

SMILES	SIRT5 inh	E-selectin induc	DENV2 CPE rescue
COc1ccc(S(=O)(=O)N(C)C[C@H]2Oc3ccc(NS(=O)(=O)c4cccs4)cc3CC(=O)N([C@@H](C)CO)C[C@@H]2C)cc1	3	0	26*
O=C(CCCN1C(=O)/C(=C\c2cccs2)SC1=S)Nc1cccnc1	·	·	30*
COc1ccc(OC)c(NC(=O)CCNS(=O)(=O)c2ccc3c(c2)c(=O)n(C)c(=O)n3C)c1	-3	·	·
C/C=C(/C)C(=O)O[C@@H]1[C@H](OC(=O)C=C(C)C)c2c(ccc3ccc(=O)oc23)OC1(C)C	-8	-1	·
CC(=O)Oc1ccc(C2=Cc3ccc(OC(C)=O)cc3OC2C)cc1 (centres undefined)	·	118*	-3
C[C@@H]1CN([C@@H](C)CO)C(=O)c2cc(NC(=O)Nc3ccc4c(c3)OCO4)ccc2O[C@H]1CN(C)C	1	45*	0
CC(C)NC(=O)Nc1ccc2c(c1)C(=O)N([C@H](C)CO)C[C@@H](C)[C@@H](CN(C)C(=O)Nc1ccc3c(c1)OCO3)O2	-2	0	25*
C[C@@H]1CN([C@@H](C)CO)C(=O)c2cc(NC(=O)Nc3ccc(C(F)(F)F)cc3)ccc2O[C@@H](C)CCCCO[C@@H]1CN(C)C(=O)NC1CCCCC1	2	1	60*
CC(C)N(C(=O)[C@H]1C[C@H](CC(=O)NCCCN(C)C)C(=O)N2CCc3c([nH]c4ccc(Cl)cc34)[C@]12C)C(C)C	-3	·	?
CCCCCNC(=O)c1nc(-c2c(F)cccc2F)oc1-c1ccccc1	-3	0	-3
C[C@@H]1CN([C@H](C)CO)C(=O)Cc2cc(NS(=O)(=O)c3cn(C)cn3)ccc2O[C@@H]1CN(C)CC1CCCCC1	-2	0	34*
Cc1cccc(Cl)c1NC(=O)N1CCN(c2ccnc3cc(Cl)ccc23)CC1	-4	5	-1
O=C(CN1C(=O)NC2(CCc3ccccc32)C1=O)NCc1ccccc1Cl (centres undefined)	-2	0	-10
COCCNc1nc2ccccc2n2cnnc12	17*	·	-4
COCC(=O)N1CC2(CCN(C(=O)NC(C)C)CC2)c2c(n(C)c3cc(OC)ccc23)[C@@H]1CO	·	0	3
COc1ccccc1NC(=O)Nc1ccc2c(c1)C(=O)N(C)C[C@H](OC)[C@@H](C)CN(C)[C@@H](C)CO2	6	0	0
COc1ccc(N=C2S/C(=C\c3ccc(OCC(=O)O)cc3)C(=O)N2CCc2c[nH]c3ccccc23)cc1	50*	·	5
CC(C)NC(=O)N1[C@H](CO)[C@@H]2c3ccccc3NC[C@@H]21	3	1	3
OC[C@H]1Nc2ccc(-c3ccccc3)cc2[C@H]2[C@@H]1CCN2Cc1ccc(F)cc1	1	1	1
CC(=O)n1cc([C@@H]2C=C(C(=O)N3CCCCCCC3)O[C@H](OCc3ccc(CO)cc3)C2)c2ccccc21	2	·	2
CCCc1cc(C(=O)N2CCCC(N3CCN(c4ccc(F)cc4)CC3)C2)no1 (centres undefined)	0	·	?
COc1ccc(S(=O)(=O)NC2CC3CCC2C3)cc1Br (centres undefined)	1	0	0
Cc1noc(C)c1NC(=O)N(C)C[C@@H]1Oc2ccc(NS(=O)(=O)c3cccs3)cc2C(=O)N([C@H](C)CO)C[C@@H]1C	0	19	2
Cc1cc(C)c2c(=O)n(CC(=O)N3CCN(c4ccccc4)CC3)ccc2n1	-7	0	-10
COc1ccc2c3c([nH]c2c1)[C@@H](CO)N(S(=O)(=O)c1ccc(C)cc1)CC31CN(C(=O)Cc2cccnc2)C1	4	0	-5
SMILES	SIRT5 inh	E-selectin induc	DENV2 CPE rescue
C[C@H]1CN([C@@H](C)CO)C(=O)Cc2cc(NS(=O)(=O)c3cccs3)ccc2O[C@H]1CN(C)Cc1ccc(-c2ccccc2)cc1	1	0	-21
Cc1ccc(S(=O)(=O)Nc2ccc3c(c2)C(=O)N([C@@H](C)CO)C[C@@H](C)[C@H](CN(C)S(=O)(=O)c2c(C)noc2C)OCCCC[C@@H](C)O3)cc1	10	·	2
COc1ccccc1NC(=O)/C(=C\c1cccs1)NC(=O)c1ccco1	1	0	-2
O=C(Cc1cccnc1)N[C@H]1CC[C@@H](CCn2cc(Cc3ccccc3)nn2)O[C@H]1CO	2	0	89*
CCc1ccc(NC(=O)C(C)OC(=O)Cn2[nH]c(=O)c3ccccc3c2=O)cc1 (centres undefined)	1	6	60*
O=C(Nc1nccs1)c1ccc([N+](=O)[O-])cc1Cl	0	0	-5
C[C@@H]1CCCCO[C@@H](CN(C)S(=O)(=O)c2ccc(F)cc2)[C@H](C)CN([C@@H](C)CO)C(=O)c2cc(NC(=O)Nc3ccc(F)cc3)ccc2O1	·	0	-5
O=C(Nc1cccc(Cl)c1)Nc1sccc1-c1nc2ccccc2s1	11	·	63*
COc1ccc(-c2sc3cc4c(cc3c2-c2ccc3c(c2)OCCO3)OCO4)cc1	0	0	·
O=C(NCC1CC1)C1(S(=O)(=O)c2ccccc2)CC=CC1	·	0	21*
COC(=O)C1=C(C)N(CC(C)C)C(=S)NC1c1cccc(OC)c1 (centres undefined)	29*	0	-7
COCCC(=O)N1CCC(Oc2ccc(C(=O)N3C[C@@H]4CCC[C@H]3C4)cc2)CC1	-3	10	-5
CC1=C(C(=O)N2CCCCCC2)CC(CC(=O)NCC2CCCCC2)C(=O)N1Cc1ccccc1 (centres undefined)	1	0	-1
CCOc1cc(N2CCOCC2)c(OCC)cc1NC(=O)Cc1ccccc1	1	-1	-7
CC(C)N(C(=O)CSc1nnc(CSc2ncccn2)n1C)C(C)C	-7	0	33*
COc1ccccc1S(=O)(=O)N[C@@H]1CC[C@@H](CC(=O)N2CCN(C)CC2)O[C@H]1CO	2	0	6
COc1ccc(NC(=O)C2CCN(S(=O)(=O)c3c(C)noc3C)CC2)cc1OC	0	·	-4
COc1ccccc1C#Cc1ccc2c(c1)[C@H]1[C@H](CCN1C(=O)c1ccncc1)[C@H](CO)N2	·	·	36*
Cc1c(-n2c(=O)n(Cc3ccccc3)c(=O)c3[nH]cnc32)cccc1S(C)=O (centres undefined)	-5	0	-6
Cc1noc(C)c1NC(=O)Nc1cccc2c1O[C@H](CN(C)Cc1ccc(C(F)(F)F)cc1)[C@@H](C)CN([C@@H](C)CO)C2=O	-4	-9	8
COc1ccc(S(=O)(=O)Nc2ccc3c(c2)C(=O)N([C@H](C)CO)C[C@@H](C)[C@@H](CN(C)S(=O)(=O)c2cccs2)OCCCC[C@H](C)O3)cc1	7	·	-5
Cc1noc(C)c1S(=O)(=O)Nc1ccc2c(c1)C(=O)N([C@H](C)CO)C[C@@H](C)[C@@H](CN(C)S(=O)(=O)c1cccs1)OCCCC[C@H](C)O2	·	0	-3
COc1ccc(C(=O)c2c3ccc(OC)cc3[n+]([O-])n2CCCC(N)=O)cc1	-3	0	1
